According to ChEMBL document CHEMBL3751842, “Novel triazolothiadiazines act as potent anticancer agents in liver cancer cells through Akt and ASK-1 proteins” (Bioorg Med Chem, 2016):
Activity calls are given as the source filed them. The calls are words filed in the database; no cut-off is given here.

Key:
Huh-7 [1] = assay: Induction of apoptosis in human HuH7 cells assessed as nuclear condensation at 10 uM after 48 hrs by Hoechst 33258 staining-based immunofluorescence microscopy; assay type: functional, cell-based
Outline: (§1)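 Cells on coverslips were incubated overnight, then treated with 10 µM compound or DMSO for 48 h. They were washed in ice-cold PBS, fixed in cold methanol for 10 min, and stained with 1 µg/mL Hoechst 33258 for 5 min in the dark. Nuclei were examined by fluorescence microscopy with a 40x objective.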

[2] = biological target: T1, Catenin beta-1 (Homo sapiens) (UniProt P35222); assay: Induction of beta-catenin phosphorylation in human HuH7 cells after 24 to 48 hrs by Western blot analysis; assay type: cell-based; conditions: Huh-7
T1 sequence (whole entry): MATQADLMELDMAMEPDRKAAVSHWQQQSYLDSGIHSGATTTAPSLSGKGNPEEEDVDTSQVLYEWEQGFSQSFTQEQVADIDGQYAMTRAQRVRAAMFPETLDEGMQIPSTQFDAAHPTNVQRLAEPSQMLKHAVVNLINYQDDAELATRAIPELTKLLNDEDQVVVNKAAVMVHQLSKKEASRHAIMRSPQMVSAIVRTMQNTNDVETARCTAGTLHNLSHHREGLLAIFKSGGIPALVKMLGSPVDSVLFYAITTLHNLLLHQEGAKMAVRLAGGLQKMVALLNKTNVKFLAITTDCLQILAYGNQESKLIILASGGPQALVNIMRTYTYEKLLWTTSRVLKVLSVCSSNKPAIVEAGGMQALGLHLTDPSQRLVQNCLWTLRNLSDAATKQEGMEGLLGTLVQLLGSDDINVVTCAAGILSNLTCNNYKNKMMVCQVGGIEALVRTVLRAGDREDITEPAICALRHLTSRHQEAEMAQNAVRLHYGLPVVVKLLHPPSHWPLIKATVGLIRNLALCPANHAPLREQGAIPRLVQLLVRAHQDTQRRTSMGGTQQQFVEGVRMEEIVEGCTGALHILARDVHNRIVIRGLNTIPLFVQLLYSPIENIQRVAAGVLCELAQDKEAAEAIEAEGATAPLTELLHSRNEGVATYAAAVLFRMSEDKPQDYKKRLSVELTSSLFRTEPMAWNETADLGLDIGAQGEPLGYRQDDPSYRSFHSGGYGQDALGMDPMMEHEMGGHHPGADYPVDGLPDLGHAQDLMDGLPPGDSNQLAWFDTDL
Outline: (§2)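 Cells were exposed to compound or DMSO control for 24 or 48 h. Lysates were loaded at […] protein per lane and immunoblotted with antibodies diluted 1:100 to 1:500 in 5% BSA-TBS-T. Targets were p-Akt (Ser473), Akt, p-GSK3-α/β (Ser21/9), GSK3-α/β, SAPK/JNK, p-SAPK/JNK (Thr183/Tyr185), PARP, p-β-catenin, β-catenin, cyclin D1, p-ASK1 (S83) and p-ASK1 (S966). Actin served as the loading control.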

Huh-7 [3] = assay: Induction of oxidative stress in human HuH7 cells assessed as ROS accumulation at 10 uM after 48 hrs by DCFH-DA staining based fluorescence microscopy; assay type: functional, cell-based
Outline: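 Cells in 6-well dishes were treated with 10 µM compound or DMSO for 48 h. They were washed in PBS and stained for 15 min at 37°C in the dark with DCFH-DA solution (1 mM DCFH-DA, 10 mM glucose, 10 mM HEPES in PBS). After three PBS washes, cells were viewed by fluorescence microscopy. Selenium-deficient serum-free medium culture served as the positive control.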

Huh-7 [4] = assay: Induction of apoptosis in human HuH7 cells assessed as horseshoe nuclear structure at 10 uM after 48 hrs by Hoechst 33258 staining-based immunofluorescence microscopy; assay type: functional, cell-based; outline: as §1
Huh-7 [5] = assay: Cytotoxicity against human HuH7 cells assessed as cell impedance at IC25 to IC100 measured every 30 mins for 72 hrs by RT-CES assay; assay type: functional, cell-based; conditions: TDE = time-dependent effect
Outline: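 Huh7 cells were seeded at 1000–5000 cells/well on electrode plates. […] Impedance was read as cell index every 10 min for the first 24 h, then every 30 min, over 72 h. Data were normalized to DMSO; inhibition (%) = [1 − (CI treated/CI DMSO)] × 100. Each experiment was run at least three times.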

[6] = Cytotoxicity against human Mahlavu cells assessed as growth inhibition after 72 hrs by sulforhodamine B assay; assay type: functional, cell-based; conditions: Homo sapiens, Mahlavu, 72 h; read-out: IC50
Outline: (§3)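 Cells were grown at 37°C, 5% CO2 in DMEM with 10% FBS. They were seeded at 1000–3000 cells/well, grown 24 h, then exposed to compound at 2.5–40 µM for 72 h. Cells were fixed in 10% TCA for 1 h at 4°C, stained with 0.4% SRB in 1% acetic acid for 10 min, and the dye solubilized in 10 mM Tris. Absorbance was read at 515 nm; runs were in triplicate; IC50 was calculated, with fits of R2 0.8–1 accepted.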

[7] = Cytotoxicity against human FOCUS cells assessed as growth inhibition after 72 hrs by sulforhodamine B assay; assay type: functional, cell-based; conditions: Homo sapiens, FOCUS, 72 h; read-out: IC50; outline: as §3
[8] = Effect on un-phosphorylated beta-catenin level in human Mahlavu cells after 24 to 48 hrs by Western blot analysis; assay type: ADME, cell-based; outline: as §2

Compound	Activity (Huh-7 [1])	Activity [2]	Activity (Huh-7 [3])	Activity (Huh-7 [4])	Activity (Huh-7 [5])	IC50 [6]	IC50 [7]	Activity [8]
Cc1ccc(C2=Nn3c(nnc3C(C)c3ccc(CC(C)C)cc3)SC2)cc1 (stereo unspecified)	Active	Active	Active	Active	tde	8.5 µM	6.8 µM	Non-toxic
COc1ccc(C2=Nn3c(nnc3C(C)c3ccc(CC(C)C)cc3)SC2)cc1 (stereo unspecified)	Active	Active	Active	Active	tde	13.6 µM	2.4 µM	Non-toxic
